Only some compounds are listed: those with a hit (about 1.9% of all), similar ones and a draw of the others.
MBD2 inh = inhibitors of human MBD2 binding to methylated oligonucleotide; Q9UBB5; TR-FRET; inhibition, % at 4.4 µM; actives 0.31% (n = 370,000); AID 686964; in the data active means inhibition above about 13%
Rin1 Abl inh = human Rin1-Abl interaction inhibition; actives 0.4% (n = 360,000); TR-FRET Rin1/Abl binding, biochemical; inhibition, % at 7.35 µM; in the data active means inhibition above about 5%, passing the limit was not always enough
TDP2 absorb = TDP2 (human) inhibition, absorbance primary screen; O95551; recombinant TDP2, T5PNP hydrolysis, p-nitrophenol absorbance 415 nm; inhibition, % at 12.8 µM; actives 0.34% (n = 370,000);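 active means inhibition above the mean of all tested compounds plus 3 SD, set per campaign, cut at about 25% in these data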;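 further: 0% = DMSO with enzyme and 100% = buffer with substrate but no TDP2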
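Assay system: Recombinant human TDP2 | Quantity: 120 nM TDP2 per well | Incubation: 2 h at 37 °C | Signal: Epi absorbance | Evaluation: Percent inhibition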
LEDGF integ inh = blocks HIV-1 LEDGF/p75-dependent DNA integration | inhibition, % at 3.7 µM | TR-FRET IN-LEDGF/p75 DNA integration, Eu/Cy5 | actives 0.64% (n = 370,000);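 active means inhibition above the screen-wide mean plus 3 SD, cut at about 13% in these data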;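 further: signal is the Cy5 over europium emission ratio at 671 and 618 nm; 0% = plate median of compound wells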
UHRF1 binding = human UHRF1 methylated DNA binding inhibitors. Q96T88. UHRF1 binding to methylated oligo, TR-FRET. inhibition, % at 4.4 µM. actives 0.75% (n = 370,000). AID 687016; in the data active means inhibition above about 21%;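 further: UHRF1 SRA domain binding a hemimethylated CpG hairpin DNA probe; 0% = median of test compound wells and 100% = reference inhibitor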
Target sequence (Q96T88 whole entry, looked up, the tested form may be a part): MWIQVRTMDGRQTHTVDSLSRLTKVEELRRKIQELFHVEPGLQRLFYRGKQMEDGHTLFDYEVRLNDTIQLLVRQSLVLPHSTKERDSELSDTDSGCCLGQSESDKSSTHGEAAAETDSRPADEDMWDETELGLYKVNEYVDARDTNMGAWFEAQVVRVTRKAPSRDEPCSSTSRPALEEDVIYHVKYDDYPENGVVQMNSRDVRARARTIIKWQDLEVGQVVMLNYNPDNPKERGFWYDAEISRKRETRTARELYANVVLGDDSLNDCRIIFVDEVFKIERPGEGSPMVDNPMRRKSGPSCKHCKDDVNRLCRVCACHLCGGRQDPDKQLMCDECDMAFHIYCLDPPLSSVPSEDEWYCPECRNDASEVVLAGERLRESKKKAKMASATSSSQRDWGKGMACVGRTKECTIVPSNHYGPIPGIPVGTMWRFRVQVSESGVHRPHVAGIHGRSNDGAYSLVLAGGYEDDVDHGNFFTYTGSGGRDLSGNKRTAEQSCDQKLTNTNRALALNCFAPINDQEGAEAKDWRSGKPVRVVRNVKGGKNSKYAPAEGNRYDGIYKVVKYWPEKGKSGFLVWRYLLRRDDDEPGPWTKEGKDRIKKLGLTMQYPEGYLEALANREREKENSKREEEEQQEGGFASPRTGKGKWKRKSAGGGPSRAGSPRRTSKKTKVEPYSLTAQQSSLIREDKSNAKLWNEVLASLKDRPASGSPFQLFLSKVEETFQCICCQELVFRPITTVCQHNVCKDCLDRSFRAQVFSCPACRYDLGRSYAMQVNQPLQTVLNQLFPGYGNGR
An asterisk follows results filed as active; nt = not tested or not shown.

SMILES | MBD2 inh | Rin1 Abl inh | TDP2 absorb | LEDGF integ inh | UHRF1 binding
CCOC(=O)C1=CN(Cc2ccco2)S(=O)(=O)N(C)C1CC (configuration not stated) | 2 | -3 | 6 | 6 | 22*
CN1C(=S)N(c2cccnc2)C(=O)/C1=C\c1ccc(N(C)C)cc1 | -11 | -9 | -7 | -8 | 43*
CCOC(=O)CCCc1sc(N)nc1-c1[nH]c(=O)[nH]c1C | nt | 63* | nt | nt | nt
O=C(NCC1COCCO1)C1CCN(S(=O)(=O)c2cccc3ccccc23)CC1 (configuration not stated) | 3 | nt | -2 | -5 | -1
CC(=O)c1ccc(S(=O)(=O)Nc2cccc(-n3cnnn3)c2)cc1 | 4 | 1 | -6 | 2 | 40*
Cc1cc(NC(=O)Nc2cc(C)nn2-c2ccccc2)n(-c2ccccc2)n1 | -1 | 0 | 5 | -1 | 1
CC1=NOC(=O)/C1=C\c1ccc(-c2ccc(Cl)c(C(=O)O)c2)o1 | 5 | 2 | -19 | 7 | 28*
Cc1ccc(S(=O)(=O)OCC(=O)Nc2ccc(C(=O)O)c(O)c2)cc1 | 8 | -1 | 2 | 15* | 8
O=C1S/C(=C\c2cccs2)C(=O)N1c1ccc(O)cc1 | 1 | -4 | 12 | 0 | -4
COc1ccc(Cn2ccc3ccc(-c4ccc5ccn(Cc6ccc(C#N)cc6)c5c4)cc32)cc1 | 6 | nt | 4 | -1 | 1
COc1ccc(S(=O)(=O)n2nc(OC(C)=O)cc2N(C(C)=O)C(C)=O)cc1 | 1 | 2 | 29* | 6 | 16
Cc1ccccc1CN1CCCCC(NC(=O)C(C)(C)C)C1=O (configuration not stated) | 1 | nt | 1 | -1 | 0
O=S(=O)(NNc1ccc(F)cc1F)c1cccc(Cl)c1 | -1 | 1 | 3 | -2 | -1
Cc1cccc(NC(=O)Cc2ccc(-c3ccccc3)cc2)n1 | -6 | -2 | 5 | 4 | 0
Cc1ccc(O)c(NC(=O)CSc2n[nH]c(C)c2[N+](=O)[O-])c1 | 2 | 0 | -1 | 0 | 33*
O=C(NC1CCCCC1)C(c1ccncc1)N(Cc1ccc2c(c1)OCO2)C(=O)c1cnsn1 (configuration not stated) | 0 | -1 | -10 | 12 | 21*
Cc1cc2nc3ccc(=[N+](C)C)cc-3sc2cc1N | nt | -42 | nt | nt | nt
NC(=O)c1ccc(NC(=O)COC(=O)CC2CC3CCC2C3)cc1 (configuration not stated) | 0 | 1 | 9 | -4 | -2
COCc1c(C(=O)N/N=C/c2ccc(C)o2)nnn1-c1nonc1N | 0 | -2 | 9 | 0 | 25*
CCCCNC(=O)NS(=O)(=O)c1ccc(NC(=O)CSc2nnc(-c3ccc(Cl)cc3)n2N)cc1 | 3 | nt | 1 | -2 | 2
CCN(CC)C(=O)Oc1ccc2oc(=O)cc(-c3cc4cccc(OC)c4o3)c2c1 | 4 | 6 | -12 | -1 | 21*
Cc1ccc(C2CC(=O)C=C(NCc3ccccc3)C2)cc1 (configuration not stated) | -4 | 1 | 4 | 0 | 36*
CCCCNC(=O)C[C@H]1C[C@@]2(C(=O)OC)C(=C[C@H](C(C)(C)C)O[C@@H]2C)N(CCc2ccc(OC)c(OC)c2)C1=O | 4 | nt | -11 | -1 | -2
COc1ccc(C(CNC(=O)c2ccc(NS(=O)(=O)c3ccc4c(c3)OCCO4)cc2)N(C)C)cc1 (configuration not stated) | -1 | 1 | -3 | 5 | 21*
COc1ccc(NC(=O)NC(C)(C(F)(F)F)C(F)(F)F)cc1 | -5 | -2 | 4 | 4 | 1
COc1ccc(/C(C)=N/Nc2ncc(Cl)cc2Cl)c(O)c1 | 6 | -1 | -2 | 1 | 24*
Cn1c2ccccc2c2cc(/C=N/NC(=O)c3cc(O)ccc3O)ccc21 | 6 | 3 | 11 | 42* | 11
COC(=O)[C@]12C[C@H](CC(=O)NCCc3ccccc3OC)C(=O)N(Cc3ccc(Cl)cc3Cl)C1=C[C@H](C(C)C)O[C@@H]2C1CC1 | -4 | nt | -5 | 3 | -1
CC1=NN(c2ccccc2)C(=O)C1=Cc1ccccc1 | 5 | 29* | 73* | 12 | 16

Assay outcomes deposited in PubChem by The Scripps Research Institute Molecular Screening Center.
